In general, MIC50 refers to the lowest concentration that inhibits either 50% of growth or 50% of the strains tested, depending on the study. A lower MIC50 goes with greater potency. What is called MIC90 is the lowest concentration that inhibits either 90% of growth or 90% of the strains tested, depending on the study. Low values mean greater potency, high ones weaker potency. A word on the MIC: it is the least concentration at which growth counts as inhibited. The low end stands for inhibition by little substance, the high end for a need for much substance.

The source of these data is ChEMBL document CHEMBL1255469, “In vitro activity of a new isothiazoloquinolone, ACH-702, against Mycobacterium tuberculosis and other mycobacteria” (2010).

Common to all, as to assay type: functional
Assay [1] deals with Mycolicibacterium fortuitum. Kind of assay: Antimicrobial activity against Mycobacterium fortuitum clinical isolates after 7 days by broth microdilution assay. The note with it: 168 h. On the technique in general: In broth dilution the organism is exposed to a series of concentrations in liquid medium.
The test system of a further assay is Mycobacteroides chelonae. Kind of assay: Antimicrobial activity against Mycobacterium chelonae clinical isolates after 7 days by broth microdilution assay. The note with it: 168 h.
A further assay deals with Mycobacterium gordonae. The assay can be described thus: Antimicrobial activity against Mycobacterium gordonae after 7 days by broth microdilution assay. The note with it: 168 h. The essentials: (§1)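 Slowly growing mycobacteria were identified by phenotype and hsp65 PCR-RFLP. MIC by CLSI broth microdilution in cation-adjusted Mueller-Hinton broth with OADC supplement at a final 10%. Final drug range 0.06 to 16 μg/ml. Read after 7 days at 35°C. S. aureus ATCC 29213 was run as a quality control with each plate lot.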

The subject of assay [2] is Mycobacterium tuberculosis. Kind of assay: Antimicrobial activity against isoniazid and rifampin-susceptible Mycobacterium tuberculosis clinical isolates after 7 days by broth microdilution assay. The note with it: 168 h. The essentials:
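Alamar Blue broth microdilution in 7H9GC broth (Middlebrook 7H9 base, glycerol, Casitone, 10% OADC). Drug stock 1 mg/ml in 100% DMSO, diluted in broth to a final 0.03 to 8 μg/ml. M. tuberculosis H37Rv served as the susceptible-strain control. Isoniazid and rifampin resistance was assigned beforehand by the proportion method.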

Another assay concerns Mycobacterium kansasii. The assay can be described thus: Antimicrobial activity against Mycobacterium kansasii after 7 days by broth microdilution assay. The note with it: 168 h. Summed up:
as §1

The test system of assay [3] is Mycobacteroides abscessus. The assay can be described thus: Antimicrobial activity against Mycobacterium abscessus clinical isolates after 7 days by broth microdilution assay. The note with it: 168 h.
In assay [4] the test system is Mycobacterium avium complex sp. Kind of assay: Antimicrobial activity against Mycobacterium avium complex clinical isolates after 7 days by broth microdilution assay. The note with it: 168 h. Summed up: as §1
The next assay relates to Staphylococcus aureus. Kind of assay: Antimicrobial activity against Staphylococcus aureus ATCC 29213 after 72 hrs by broth microdilution assay. The note with it: ATCC 29213, 72 h.

Molecules are shown by their SMILES. In brackets after ≈: the same amount, converted by molar mass.

For the compound `COc1c(N2CC[C@@H](C(C)(C)N)C2)c(F)cc2c(=O)c3c(=O)[nH]sc3n(C3CC3)c12`, the MIC50 in assay [1] was at most 0.0625 mg/L; in assay [2] it was 0.0625 mg/L (≈ 0.145 µM); in assay [4], 0.25 mg/L (≈ 0.578 µM). The MIC90 was at most 0.0625 mg/L in assay [1], 0.125 mg/L (≈ 0.289 µM) in assay [2] and 4 mg/L (≈ 9.25 µM) in assay [4]. For the same compound, the MIC in the assay with Mycobacteroides chelonae was 8 mg/L (≈ 18.5 µM); in the assay on Mycobacterium gordonae, 0.12 mg/L (≈ 0.277 µM); in the assay with Mycobacterium kansasii, 0.12 mg/L (≈ 0.277 µM); in assay [3], 16 mg/L (≈ 37 µM); with Staphylococcus aureus, at most 0.06 mg/L.
